{"source": "paper PMC5862033", "about": "(Molecular psychiatry, 2017)", "key": {"[1]": {"assay": "d5 OT pharmacokinetics in plasma and CSF after IN and IV administration", "assay_type": "in vivo, rhesus monkeys (Macaca Mulatta)", "conditions": "for Drug targeting efficiency percentage (DTE%), single monkey: 80 IU d5 OT IN vs IV, AUC0-60 min, individual monkey", "in_short": "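Rhesus monkeys sedated IM: ketamine (10 mg/kg), dexdomitor (0.01 mg/kg), glycopyrrolate 0.01 mg/kg i.m.; 80 IU deuterated test compound given IN or IV (1 mL normal saline, leg vein), IN saline control, counterbalanced weekly sessions. Blood and CSF drawn pre-dose and 10–60 min. Samples acetonitrile-precipitated, SPE-cleaned at pH 3.0, LC-MS/MS. Non-compartmental AUC0–60, Cmax, Tmax; bioavailability and DTE from AUC ratios.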"}, "[2]": {"conditions": "statement in discussion, no reference given; cited from earlier work"}, "[3]": {"conditions": "used as correction in blood contamination formula; cited from earlier work"}, "[4]": {"conditions": "study did not use labelled OT; cited from earlier work"}}, "data": [{"compound": "d5-oxytocin [d5 OT]", "values": [{"measurement": "Drug targeting efficiency percentage (DTE%), single monkey", "setting": "[1]; first of 4 values listed", "result": 33.6, "unit": "%"}, {"measurement": "Drug targeting efficiency percentage (DTE%), single monkey", "setting": "[1]; second of 4 values listed", "result": 50.5, "unit": "%"}, {"measurement": "Drug targeting efficiency percentage (DTE%), single monkey", "setting": "[1]; third of 4 values listed", "result": 154.6, "unit": "%"}, {"measurement": "Bioavailability post IN administration for plasma and CSF", "setting": "[1]; 100 x (AUC IN/AUC IV), 80 IU d5 OT, plasma and CSF, values only in words", "result": "similar, albeit low"}]}, {"compound": "atosiban", "values": [{"measurement": "Passage of the BBB", "setting": "[2]", "result": "does not pass the BBB"}]}, {"compound": "CC[C@H](C)[C@@H]1NC(=O)[C@H](Cc2ccc(O)cc2)NC(=O)[C@@H](N)CSSC[C@@H](C(=O)N2CCC[C@H]2C(=O)N[C@@H](CC(C)C)C(=O)NCC(N)=O)NC(=O)[C@H](CC(N)=O)NC(=O)[C@H](CCC(N)=O)NC1=O", "note": "[OT, Oxytocin]", "values": [{"measurement": "Fraction of OT that is not protein bound", "setting": "[3]", "result": 0.7}, {"measurement": "Fraction of OT crossing the BBB", "setting": "[4]", "result": "~ .002%"}]}]}
